From ChEMBL document CHEMBL1121685, “Development of new mitomycin C and porfiromycin analogues” (J Med Chem, 1981)

Experiments:
Mus musculus [1] = test: Antitumor activity against P-388 murine leukemia cells in CDF1 female mice after intraperitoneal administration at the specified optimal dose of 51.2 mg/kg; type: functional
[2] = Therapeutic ratio is expressed as ratio of optimal dose and minimum effective dose; type: ADME; settings: mouse; read-out: TR
Procedure, shortened: (§1)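 10⁶ P-388 ascites cells implanted ip in CDF₁ female mice. Six mice per dose, 10 saline-injected controls, and a concurrent mitomycin C reference group. %T/C = median survival time of treated/control × 100. MED is the lowest dose giving %T/C > 125. Therapeutic ratio = optimal dose/MED.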

Mus musculus [3] = test: Effect of compound on total white blood cell count in BDG1 male mice, after intraperitoneal administration at a dose of 12.8 mg/kg on day 5 (highest dose was twice the optimal dose); type: functional
Procedure, shortened: (§2)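 BDG₁ male mice received a single ip dose on day 0. The dose series topped out at the LD₅₀ level, or at twice the optimal dose for some agents. Total white blood cell count was taken on days 3, 5 and 7 and expressed as % change from untreated controls. Significance was set at p ≤ 0.05 or p ≤ 0.01.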

Mus musculus [4] = test: Antitumor activity against P-388 murine leukemia cells in CDF1 female mice after intraperitoneal administration at the specified optimal dose of 6.4 mg/kg; type: functional
Mus musculus [5] = test: Effect of compound on total white blood cell count in BDG1 male mice, after intraperitoneal administration at a dose of 12.8 mg/kg on day 7 (highest dose was twice the optimal dose); type: functional
Mus musculus [6] = test: Effect of compound on total white blood cell count in BDG1 male mice, after intraperitoneal administration at a dose of 6.4 mg/kg on day 5; type: functional
Procedure, shortened: (§3)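 Single ip dose given on day 0 to BDG₁ male mice. Total white blood cell count measured on days 3, 5 and 7, expressed as % change from control. Highest dose was at the LD₅₀, or at twice the optimal dose where so footnoted. Significance reported at p ≤ 0.05 and p ≤ 0.01. D marks death of one or more mice.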

Mus musculus [7] = test: Effect of compound on total white blood cell count in BDG1 male mice, after intraperitoneal administration at a dose of 6.4 mg/kg on day 3; type: functional; procedure, shortened: as §3
Mus musculus [8] = test: Effect of compound on total white blood cell count in BDG1 male mice, after intraperitoneal administration at a dose of 6.4 mg/kg on day 7; type: functional; procedure, shortened: as §3
Mus musculus [9] = test: Effect of compound on total white blood cell count in BDG1 male mice, after intraperitoneal administration at a dose of 12.8 mg/kg on day 3 (highest dose was twice the optimal dose); type: functional; procedure, shortened: as §2
Mus musculus [10] = test: Minimum effective dose that show activity against P-388 murine leukemia cells in CDF1 female mice, after intraperitoneal administration (optimal dose is 6.4 mg/kg); type: functional; settings: P388, ip, read-out: MED; procedure, shortened: as §1
Mus musculus [11] = species: Mus musculus; test: Degree of leukopenia produced by compound is assessed form Percent change in white cells on days 5; type: functional; procedure, shortened: as §2
Mus musculus [12] = test: Activity of compound dose of 9 mg/kg/day against Murine B-16 Melanocarcinoma in mice; type: functional
Mus musculus [13] = test: Activity of compound dose of 36 mg/kg/day against Murine B-16 Melanocarcinoma in mice; type: functional
Mus musculus [14] = test: Activity of compound dose of 18 mg/kg/day against Murine B-16 Melanocarcinoma in mice; type: functional
Mus musculus [15] = test: Effect of compound on total white blood cell count in BDG1 male mice, after intraperitoneal administration at a dose of 29.6 mg/kg on day 5; type: functional
Procedure, shortened: (§4)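 Single ip dose given on day 0 to BDG1 male mice over a descending dose series. Total white blood cell count is expressed as % change from untreated control on days 3, 5 and 7. Significance is flagged at p ≤ 0.05 and p ≤ 0.01.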

Mus musculus [16] = test: Effect of compound on total white blood cell count in BDG1 male mice, after intraperitoneal administration at a dose of 29.6 mg/kg on day 3; type: functional; procedure, shortened: as §4
Mus musculus [17] = test: Activity of compound dose of 1.13 mg/kg/day against Murine B-16 Melanocarcinoma in mice; type: functional
Mus musculus [18] = test: Number of cured survivors, 45 days after administration of compound at a dose of 18 mg/kg/day in mice; type: functional
Mus musculus [19] = test: Number of cured survivors, 45 days after administration of compound at a dose of 36 mg/kg/day in mice; type: functional
Mus musculus [20] = test: Minimum effective dose that show activity against P-388 murine leukemia cells in CDF1 female mice, after intraperitoneal administration (optimal dose is 12.8 mg/kg); type: functional; settings: P388, ip, read-out: MED; procedure, shortened: as §1
Mus musculus [21] = test: Effect of compound on total white blood cell count in BDG1 male mice, after intraperitoneal administration at a dose of 22.2 mg/kg on day 7; type: functional; procedure, shortened: as §4
Mus musculus [22] = test: Number of tumored survivors, 45 days after administration of compound at a dose of 18 mg/kg/day in mice; type: functional
Mus musculus [23] = species: Mus musculus; test: Half-wave potential produced by the compound at their optimal dose; type: functional; set-up: unit not given here
Mus musculus [24] = test: Effect of compound on total white blood cell count in BDG1 male mice, after intraperitoneal administration at a dose of 50.9 mg/kg on day 3; type: functional; procedure, shortened: as §3
Mus musculus [25] = test: Effect of compound on total white blood cell count in BDG1 male mice, after intraperitoneal administration at a dose of 39.4 mg/kg on day 5; type: functional; procedure, shortened: as §4
Mus musculus [26] = test: Activity of compound dose of 2.25 mg/kg/day against Murine B-16 Melanocarcinoma in mice; type: functional
Mus musculus [27] = test: Effect of compound on total white blood cell count in BDG1 male mice, after intraperitoneal administration at a dose 29.6 mg/kg on day 7; type: functional; procedure, shortened: as §2
Mus musculus [28] = test: Antitumor activity against P-388 murine leukemia cells in CDF1 female mice after intraperitoneal administration at the specified optimal dose of 12.8 mg/kg; type: functional
Mus musculus [29] = test: Effect of compound on total white blood cell count in BDG1 male mice, after intraperitoneal administration at a dose of 22.2 mg/kg on day 3; type: functional; procedure, shortened: as §4
Mus musculus [30] = test: Activity of compound dose of 4.5 mg/kg/day against Murine B-16 Melanocarcinoma in mice; type: functional
Mus musculus [31] = test: Effect of compound on total white blood cell count in BDG1 male mice, after intraperitoneal administration at a dose of 50.9 mg/kg on day 7; type: functional; procedure, shortened: as §3
Mus musculus [32] = test: Effect of compound on total white blood cell count in BDG1 male mice, after intraperitoneal administration at a dose of 39.4 mg/kg on day 3; type: functional; procedure, shortened: as §4
Mus musculus [33] = test: Effect of compound on total white blood cell count in BDG1 male mice, after intraperitoneal administration at a dose of 22.2 mg/kg on day 5; type: functional; procedure, shortened: as §4
Mus musculus [34] = species: Mus musculus; test: Degree of leukopenia produced by compound is assessed form Percent change in white cells on day 7; type: functional; procedure, shortened: as §2
Mus musculus [35] = test: Effect of compound on total white blood cell count in BDG1 male mice, after intraperitoneal administration at a dose of 1.69 mg/kg on day 3; type: functional; procedure, shortened: as §2
Mus musculus [36] = test: Effect of compound on total white blood cell count in BDG1 male mice, after intraperitoneal administration at a dose of 2.55 mg/kg on day 7; type: functional; procedure, shortened: as §4
Mus musculus [37] = test: Effect of compound on total white blood cell count in BDG1 male mice, after intraperitoneal administration at a dose of 3 mg/kg on day 3; type: functional; procedure, shortened: as §4
Mus musculus [38] = test: Effect of compound on total white blood cell count in BDG1 male mice, after intraperitoneal administration at a dose of 2.55 mg/kg on day 5; type: functional; procedure, shortened: as §4
Mus musculus [39] = test: Effect of compound on total white blood cell count in BDG1 male mice, after intraperitoneal administration at a dose of 3 mg/kg on day 5; type: functional; procedure, shortened: as §4
Mus musculus [40] = test: Antitumor activity against P-388 murine leukemia cells in CDF1 female mice after intraperitoneal administration at the specified optimal dose of 1.6 mg/kg; type: functional
Mus musculus [41] = test: Effect of compound on total white blood cell count in BDG1 male mice, after intraperitoneal administration at a dose of 1.69 mg/kg on day 7; type: functional; procedure, shortened: as §2
Mus musculus [42] = test: Effect of compound on total white blood cell count in BDG1 male mice, after intraperitoneal administration at a dose of 1.69 mg/kg on day 5; type: functional; procedure, shortened: as §2
Mus musculus [43] = test: Minimum effective dose that show activity against P-388 murine leukemia cells in CDF1 female mice, after intraperitoneal administration (optimal dose is 1.6 mg/kg); type: functional; settings: P388, ip, read-out: MED
Mus musculus [44] = test: Effect of compound on total white blood cell count in BDG1 male mice, after intraperitoneal administration at a dose of 3 mg/kg on day 7; type: functional; procedure, shortened: as §4
Mus musculus [45] = test: Effect of compound on total white blood cell count in BDG1 male mice, after intraperitoneal administration at a dose of 1.27 mg/kg on day 3; type: functional; procedure, shortened: as §2
Mus musculus [46] = test: Effect of compound on total white blood cell count in BDG1 male mice, after intraperitoneal administration at a dose of 2.55 mg/kg on day 3; type: functional; procedure, shortened: as §4
Mus musculus [47] = test: Effect of compound on total white blood cell count in BDG1 male mice, after intraperitoneal administration at a dose of 1.27 mg/kg on day 5; type: functional; procedure, shortened: as §2
Mus musculus [48] = test: Effect of compound on total white blood cell count in BDG1 male mice, after intraperitoneal administration at a dose of 1.27 mg/kg on day 7; type: functional; procedure, shortened: as §2

## COC12[C@@H](COC(N)=O)C3=C(C(=O)C(C)=C(NCCCl)C3=O)N1C[C@@H]1[C@H]2N1C (some centres not stated)
Mus musculus [1]
  T/C: 205%
[2]
  selectivity ratio: 8

## C=CCNC1=C(C)C(=O)C2=C(C1=O)[C@H](COC(N)=O)C1(OC)[C@@H]3N[C@@H]3CN21 (some centres not stated)
Mus musculus [3]
  Change: -42%
Mus musculus [4]
  T/C: 150%
Mus musculus [5]
  Change: 6%
[2]
  selectivity ratio: 2
Mus musculus [6]
  Change: -37%
Mus musculus [7]
  Change: -35%
Mus musculus [8]
  Change: -0.6%
Mus musculus [9]
  Change: -33%
Mus musculus [10]
  minimal effective dose: 3.2 mg/kg

## COC12[C@@H]3N[C@@H]3CN1C1=C(C(=O)C(NCc3ccco3)=C(C)C1=O)[C@@H]2COC(N)=O (some centres not stated)
Mus musculus [11]
  Change: -54%
Mus musculus [12]
  T/C: 186%
Mus musculus [13]
  T/C: 247%
Mus musculus [14]
  T/C: 219%
Mus musculus [15]
  Change: -67%
Mus musculus [16]
  Change: -78%
Mus musculus [17]
  T/C: 125%
Mus musculus [18]
  Survivors: 3
[2]
  selectivity ratio: > 32
Mus musculus [19]
  Survivors: 6
Mus musculus [20]
  minimal effective dose: < 0.4 mg/kg
Mus musculus [21]
  Change: -1%
Mus musculus [22]
  Survivors: 1
Mus musculus [23]
  E1/2: -0.39
Mus musculus [24]
  Change: -76%
Mus musculus [25]
  Change: -74%
Mus musculus [26]
  T/C: 148%
Mus musculus [27]
  Change: 0%
Mus musculus [28]
  T/C: 276%
Mus musculus [29]
  Change: -70%
Mus musculus [30]
  T/C: 170%
Mus musculus [31]
  Change: -64%
Mus musculus [32]
  Change: -84%
Mus musculus [33]
  Change: 62%

## COC12[C@@H]3N[C@@H]3CN1C1=C(C(=O)C(N3CC3)=C(C)C1=O)[C@@H]2COC(N)=O (some centres not stated)
Mus musculus [34]
  Change: -11%
Mus musculus [35]
  Change: 16%
Mus musculus [36]
  Change: 18%
Mus musculus [37]
  Change: -12%
Mus musculus [38]
  Change: 34%
[2]
  selectivity ratio: 64
Mus musculus [39]
  Change: 3%
Mus musculus [23]
  E1/2: -0.31
Mus musculus [40]
  T/C: 266%
Mus musculus [41]
  Change: -11%
Mus musculus [42]
  Change: 9%
Mus musculus [43]
  minimal effective dose: 0.025 mg/kg
Mus musculus [44]
  Change: 13%
Mus musculus [45]
  Change: -16%
Mus musculus [46]
  Change: 15%
Mus musculus [47]
  Change: 27%
Mus musculus [48]
  Change: 3%
